The record followed here is ChEMBL document CHEMBL1149791, “Evaluation of myorelaxant activity of 7-substituted hexahydroquinoline derivatives in isolated rabbit gastric fundus” (2008).

Calls of active or inactive are those of the source. The rule behind the calls is not given here.

Test [1] deals with Stomach. In words: Inhibition of electrical field stimulation-induced neurogenic contractions in New Zealand white rabbit gastric fundus smooth muscle. The format is functional, Oryctolagus cuniculus.
The test system of test [2] is Stomach. Kind of test: Reversal of inhibition of electrical field stimulation-induced neurogenic contractions in New Zealand white rabbit gastric fundus smooth muscle in presence of glibenclamide. The test is classed as functional, Oryctolagus cuniculus.
Test [3] deals with Stomach. Kind of test: Myorelaxant activity against noradrenaline-induced contractions in New Zealand white rabbit gastric fundus smooth muscle. The format is functional, Oryctolagus cuniculus. Summed up: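 Longitudinal fundus strips (15-20 mm x 2 mm) were equilibrated 60 min at 1 g basal tension in Krebs-Henseleit solution, with the solution changed every 15 min. L-NAME 10^-4 M and indomethacin 10^-5 M were added 20 min before precontraction. Strips were precontracted with noradrenaline 10^-5 M. Compounds in DMSO were added cumulatively, each step after a plateau. pD2 and Em (at 3 x 10^-4 M) are mean ± S.E., n = 6.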

The subject of test [4] is Stomach. In words: Myorelaxant activity against noradrenaline-induced contractions in New Zealand white rabbit gastric fundus smooth muscle in presence of glibenclamide. The format is functional, tissue-based. As to conditions: Oryctolagus cuniculus.
Test [5] has as its system Stomach. Kind of test: Inhibition of neostigmine-induced neurogenic contractions in New Zealand white rabbit gastric fundus smooth muscle. The format is functional, tissue-based. As to conditions: Oryctolagus cuniculus. In short, it runs like this:
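Longitudinal gastric fundus strips (about 15–20 mm × 2 mm) from New Zealand white rabbits (2.5–3 kg), taken after i.v. pentobarbital. Strips were held in Krebs–Henseleit organ baths at 1 g basal tension and equilibrated 60 min. Contractions were evoked by electrical field stimulation through platinum electrodes (1 ms pulses, 60 V, 8 Hz) with neostigmine 10^-6 M. Compounds were dissolved in DMSO.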

As a reminder, the Emax is the maximal effect, on the per cent scale that the assay sets. For `CC(N/C(=N\C#N)Nc1ccncc1)C(C)(C)C` (centres undefined) [PINACIDIL ANHYDROUS], the figures for the pD2 in test [1] and in test [3] were 7.49 and 5.03, respectively. For the same compound, the Emax in test [1] (Oryctolagus cuniculus, Stomach) is 76.3%; in test [3] (Oryctolagus cuniculus, Stomach) it was 71.2%. For the same compound, in test [2], the “inhibition (INH)” value was 32.18%. In addition, the result in test [4] was Active.
For `CN1[C@@H]2CC[C@H]1CC(OC(=O)[C@H](CO)c1ccccc1)C2` (some centres undefined), the result in test [1] (Oryctolagus cuniculus) and in test [5] was Active.
`NC1=N[C@H](O)[C@H]2[C@H]3O[C@]4(O)O[C@@H]([C@@H](O)[C@@]2(N1)[C@@H]4O)[C@]3(O)CO`: the outcome in test [1] (Oryctolagus cuniculus) was Active.
